Consider two compounds from ChEMBL document CHEMBL4316595, “Synthesis and structure-activity relationship studies of parthenolide derivatives as potential anti-triple negative breast cancer agents” (Eur J Med Chem, 2019).

In series [1] the test system is MDA-MB-231. The experiment in a line: Antiproliferative activity against human MDA-MB-231 cells co-treated with melampomagnolide B at 1:1 molar ratio measured after 72 hrs by MTT assay. As to conditions: MDA-MB-231, 72 h. A general note: Formazan colour is commonly taken as a measure of viable cells.
Series [2] deals with MDA-MB-231. The experiment in a line: Antiproliferative activity against human MDA-MB-231 cells measured after 72 hrs by MTT assay. The format is functional, cell-based. The note with it: MDA-MB-231, 72 h. The method in brief: (§1)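 MTT antiproliferation assay on human breast cancer lines MDA-MB-231, SUM-159, MCF-7 and Bcap-37 and on mouse 4T1 breast cancer cells. IC50 values were taken from the MTT read-out. Adriamycin served as the positive control.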

Series [3] concerns 4T1. The experiment in a line: Antiproliferative activity against mouse 4T1 cells measured after 72 hrs by MTT assay. The format is functional, cell-based. The note with it: 4T1, 72 h. The method in brief: as §1
For series [4], the system named is SUM-159-PT. The experiment in a line: Induction of apoptosis in human SUM159 cells assessed as necrotic cells at 0.5 uM measured after 48 hrs by Annexin-V APC/propidium iodide staining based flow cytometry (reference value: 0.152%). The format is functional. In outline:
(§2)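 SUM-159 cells were exposed at 0, 0.2 and 0.5 µM, then stained with annexin V/PI and analysed by flow cytometry. Early apoptosis was annexin V+/PI−, late apoptosis annexin V+/PI+, and total apoptosis was the sum of the two.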
(In general: A flow cytometer gives signals particle by particle.)

A short description of series [5]: Therapeutic index, ratio of IC50 for mouse 3T3 cells to IC50 for mouse 4T1 cells. The format is toxicity. The note with it: 3T3 cells and 4T1 cells, read-out: Ratio IC50.
Series [6] has as its target Cyclin-dependent kinase 1 (Homo sapiens) (UniProt P06493). The experiment in a line: Inhibition of CDC2 phosphorylation in human SUM159 cells at 0.1 to 0.2 uM measured after 48 hrs by Western blot analysis. The format is cell-based. For orientation: Immunoblotting shows a protein as a band on a membrane.
Series [7] has as its system SUM-159-PT. Nature of the series: Induction of apoptosis in human SUM159 cells assessed as viable cells at 0.2 uM measured after 48 hrs by Annexin-V APC/propidium iodide staining based flow cytometry (reference value: 95.9%). It counts as functional. The note with it: read-out: Activity. In outline:
as §2

In series [8] the test system is SUM-159-PT. Nature of the series: Induction of apoptosis in human SUM159 cells assessed as increase in cleaved caspase-9 measured after 48 hrs by Western blot analysis. It counts as functional, cell-based.
Series [9] has as its system SUM-159-PT. Nature of the series: Cell cycle arrest in human SUM159 cells assessed as decrease in G2/M-phase accumulation at […] measured after 48 hrs by propidium iodide staining based flow cytometry. It counts as functional. In outline: (§3)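 SUM-159 cells were treated for 48 h. Cell cycle distribution (G1, S, G2/M) was measured by flow cytometry and compared with an untreated control group.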

For series [10], the system named is SUM-159-PT. Nature of the series: Cell cycle arrest in human SUM159 cells assessed as up regulation of P27 expression at 0.1 to 0.2 uM measured after 48 hrs by Western blot analysis. It counts as functional, cell-based.
For series [11], the system named is SUM-159-PT. The experiment in a line: Induction of apoptosis in human SUM159 cells assessed as late apoptotic cells at 0.5 uM measured after 48 hrs by Annexin-V APC/propidium iodide staining based flow cytometry (reference value: 1.45%). It counts as functional. In outline: as §2
The test system of series [12] is SUM-159-PT. The experiment in a line: Cell cycle arrest in human SUM159 cells assessed as down regulation of CHK2 expression at 0.1 to 0.2 uM measured after 48 hrs by Western blot analysis. It counts as functional, cell-based.
Series [13] deals with SUM-159-PT. Nature of the series: Induction of apoptosis in human SUM159 cells assessed as late apoptotic cells at 0.2 uM measured after 48 hrs by Annexin-V APC/propidium iodide staining based flow cytometry (reference value: 1.45%). It counts as functional. The method in brief: as §2
Series [14] concerns MDA-MB-231. Nature of the series: Potency index, ratio of parthenolide IC50 to test compound IC50 for human MDA-MB-231 cells. The format is functional.
The test system of series [15] is 4T1. The experiment in a line: Potency index, ratio of parthenolide IC50 to test compound IC50 for mouse 4T1 cells. It counts as functional.
In series [16] the test system is SUM-159-PT. Nature of the series: Cell cycle arrest in human SUM159 cells assessed as decrease in S-phase accumulation measured after 48 hrs by propidium iodide staining based flow cytometry.
Series [17] relates to SUM-159-PT. Nature of the series: Induction of apoptosis in human SUM159 cells assessed as viable cells at 0.5 uM measured after 48 hrs by Annexin-V APC/propidium iodide staining based flow cytometry (reference value: 95.9%). The format is functional. As to conditions: read-out: Activity. The method in brief: as §2
The subject of series [18] is SUM-159-PT. Nature of the series: Induction of apoptosis in human SUM159 cells assessed as increase in Bim expression measured after 48 hrs by Western blot analysis. The format is functional, cell-based.
In series [19] the test system is SUM-159-PT. Nature of the series: Induction of apoptosis in human SUM159 cells assessed as early apoptotic cells at 0.5 uM measured after 48 hrs by Annexin-V APC/propidium iodide staining based flow cytometry (reference value: 2.5%). The format is functional. In outline:
as §2

Series [20] has as its system Bcap37. The experiment in a line: Potency index, ratio of parthenolide IC50 to test compound IC50 for human Bcap37 cells. The format is functional.
The test system of series [21] is MCF7. The experiment in a line: Antiproliferative activity against human MCF7 cells measured after 72 hrs by MTT assay. The format is functional, cell-based. The note with it: MCF7, 72 h. The method in brief:
as §1

In series [22] the test system is SUM-159-PT. The experiment in a line: Induction of apoptosis in human SUM159 cells assessed as necrotic cells at 0.2 uM measured after 48 hrs by Annexin-V APC/propidium iodide staining based flow cytometry (reference value: 0.152%). It counts as functional. In outline: as §2
The target in series [23] is T1, Serine/threonine-protein kinase Chk1 (Homo sapiens) (UniProt O14757).
T1 sequence (whole entry): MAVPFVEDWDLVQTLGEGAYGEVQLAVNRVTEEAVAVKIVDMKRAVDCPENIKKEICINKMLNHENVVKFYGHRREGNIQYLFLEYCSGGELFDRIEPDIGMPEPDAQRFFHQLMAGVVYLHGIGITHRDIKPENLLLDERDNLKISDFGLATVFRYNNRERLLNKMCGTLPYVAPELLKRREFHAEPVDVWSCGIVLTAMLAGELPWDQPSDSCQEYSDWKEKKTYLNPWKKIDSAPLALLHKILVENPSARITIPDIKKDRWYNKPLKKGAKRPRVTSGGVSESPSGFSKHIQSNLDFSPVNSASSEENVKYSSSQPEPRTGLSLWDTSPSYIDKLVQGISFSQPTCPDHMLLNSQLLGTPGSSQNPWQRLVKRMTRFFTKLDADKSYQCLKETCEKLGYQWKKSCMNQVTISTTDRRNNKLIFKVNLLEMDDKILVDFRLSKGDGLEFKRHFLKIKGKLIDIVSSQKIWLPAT
The experiment in a line: Inhibition of Chk1 phosphorylation in human SUM159 cells at 0.1 to 0.2 uM measured after 48 hrs by Western blot analysis. It counts as cell-based.

The subject of series [24] is SUM-159-PT. Nature of the series: Induction of apoptosis in human SUM159 cells assessed as increase in Bax expression measured after 48 hrs by Western blot analysis. It counts as functional, cell-based.
Series [25] deals with SUM-159-PT. The experiment in a line: Induction of apoptosis in human SUM159 cells assessed as early apoptotic cells at 0.2 uM measured after 48 hrs by Annexin-V APC/propidium iodide staining based flow cytometry (reference value: 2.5%). The format is functional. In outline:
as §2

Series [26] concerns SUM-159-PT. Nature of the series: Induction of apoptosis in human SUM159 cells assessed as increase in cytochrome-C release measured after 48 hrs by Western blot analysis. It counts as functional, cell-based.
For series [27], the system named is SUM-159-PT. The experiment in a line: Antiproliferative activity against human SUM159 cells measured after 72 hrs by MTT assay. It counts as functional, cell-based. The method in brief:
as §1

Series [28] concerns the target Serine/threonine-protein kinase Chk2 (Homo sapiens) (UniProt O96017). The experiment in a line: Inhibition of Chk2 phosphorylation in human SUM159 cells at 0.1 to 0.2 uM measured after 48 hrs by Western blot analysis. The format is cell-based.
Series [29] deals with Bcap37. The experiment in a line: Antiproliferative activity against human Bcap37 cells measured after 72 hrs by MTT assay. The format is functional, cell-based. As to conditions: Bcap37, 72 h. The method in brief: as §1
Series [30] relates to NIH3T3. Nature of the series: Cytotoxicity against mouse 3T3 cells measured after 72 hrs by MTT assay. It counts as cell-based. The note with it: NIH3T3, 72 h. The method in brief: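 Cytotoxicity was measured by MTT on normal 3T3 mouse embryonic fibroblasts, with IC50 from the MTT read-out.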
The test system of series [31] is MCF7. Nature of the series: Potency index, ratio of parthenolide IC50 to test compound IC50 for human MCF7 cells. It counts as functional.
In series [32] the test system is SUM-159-PT. Nature of the series: Cell cycle arrest in human SUM159 cells assessed as increase in G1-phase accumulation at […] measured after 48 hrs by propidium iodide staining based flow cytometry. It counts as functional. The method in brief: as §3
Series [33] has as its system SUM-159-PT. Nature of the series: Cell cycle arrest in human SUM159 cells assessed as down regulation of CHK1 expression at 0.1 to 0.2 uM measured after 48 hrs by Western blot analysis. The format is functional, cell-based.
Series [34] relates to SUM-159-PT. Nature of the series: Potency index, ratio of parthenolide IC50 to test compound IC50 for human SUM159 cells. The format is functional.

Structures are written as SMILES. Activity calls are given as the source filed them. No cut-off for these calls is given here. Where only a bound is given, the exact number is not on record here.

Usually IC50 stands for the concentration at which inhibition is half-maximal.

Serine/threonine-protein kinase Chk2 (Homo sapiens), sequence (O96017 whole entry): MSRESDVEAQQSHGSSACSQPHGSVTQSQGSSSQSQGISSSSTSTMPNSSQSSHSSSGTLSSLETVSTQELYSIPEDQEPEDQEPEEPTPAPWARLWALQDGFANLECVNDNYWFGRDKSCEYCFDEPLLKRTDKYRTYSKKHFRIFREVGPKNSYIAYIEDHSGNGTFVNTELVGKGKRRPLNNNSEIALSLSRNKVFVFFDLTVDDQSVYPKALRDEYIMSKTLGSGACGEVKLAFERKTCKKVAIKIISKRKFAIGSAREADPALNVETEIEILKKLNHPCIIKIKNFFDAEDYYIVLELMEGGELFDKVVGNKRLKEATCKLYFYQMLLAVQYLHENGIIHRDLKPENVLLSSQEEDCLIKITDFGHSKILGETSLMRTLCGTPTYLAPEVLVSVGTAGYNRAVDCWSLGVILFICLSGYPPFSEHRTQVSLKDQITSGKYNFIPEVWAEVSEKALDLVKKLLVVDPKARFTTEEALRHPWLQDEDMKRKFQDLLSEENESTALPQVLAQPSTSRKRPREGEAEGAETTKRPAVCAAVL
Cyclin-dependent kinase 1 (Homo sapiens), sequence (P06493 whole entry, looked up): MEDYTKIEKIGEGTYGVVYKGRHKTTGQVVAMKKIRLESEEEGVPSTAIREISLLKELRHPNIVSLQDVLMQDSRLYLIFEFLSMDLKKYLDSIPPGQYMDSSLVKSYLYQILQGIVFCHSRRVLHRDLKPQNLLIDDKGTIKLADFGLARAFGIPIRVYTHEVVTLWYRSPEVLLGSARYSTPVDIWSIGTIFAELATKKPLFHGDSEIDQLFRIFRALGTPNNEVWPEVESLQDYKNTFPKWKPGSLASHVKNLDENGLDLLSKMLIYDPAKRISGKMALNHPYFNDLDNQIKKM

Turning to `COc1cccc(OC)c1/C=C/C(=O)O`, the IC50 in [1] was 3920 nM; in [2], above 50000 nM.

Consider `C=C1C(=O)O[C@H]2[C@H]1CC/C(COC(=O)/C=C/c1c(OC)cccc1OC)=C\CC[C@@]1(C)O[C@@H]21`, for which the IC50 in [3] was determined as 220 nM; in series [2], 250 nM; in series [21], 230 nM; in series [27] it was 200 nM; in series [29], 270 nM; in [30] it was 8130 nM. The Activity in [4] stood at 2.04%; in [11] it was 6.07%; in series [13], 0.79%; in [19], 30.5%; in [22] it was 0.029%; in series [25], 2.93%. The selectivity ratio in [5] turned out to be 36.9. For the same compound, the inhibition entry in series [6], in series [23] and in series [28] was “Active” throughout. The viability at 0.2 µM in series [7] was found to be 96.3%. Besides, the result in series [8], in series [9], in series [10], in [12], in series [16] and in series [18] was Active. Also, the outcome in [24], in series [26], in [32] and in [33] was Active. Also, the Ratio IC50 is 14 in series [14]; 11.6 - 18.6 in [15]; 11.6 - 18.6 in series [20]; 11.6 - 18.6 in [31]; 11.6 - 18.6 in [34]. In series [17], the viability at 0.5 µM came out at 61.3%.
